The entries come from a sample that favours hits as a whole.
Fibroblast inh: blocks proliferation of human lung fibroblasts. LL 47 human lung fibroblast viability, ATP luminescence; hits give low values. viability, % at 10 µM. actives 1.1% (n = 85,000). AID 719;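 active = viability at or below 50% in the single dose screen; inactive = viability above 50%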;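 note: compound exposure lasted 72 h before the ATP readout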
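Assay system: human lung fibroblast line LL 47, low passage. Input: 1,150 fibroblasts seeded per well. Times: overnight cell rest, 72 h compound treatment at 37 °C. Evaluation: % viability of median cell-only signal. Technique: luminescent ATP detection, CellTiter-Glo. Control set: cell-only wells, no compound.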
HCT116 PTEN-null: growth suppressors of cells with PTEN tumor suppressor deletion; HCT116 PTEN-null viability, CellTiter-Glo, 60 h; hits give low values; viability, % at 10 µM; actives 1.2% (n = 140,000); AID 827;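 active = viability at or below a set limit, 4 SD under the median of all tested compounds, cut at about 3.7% in these data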;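 note: PTEN knockout HCT116 line with beta catenin targeted HCT116 as companion control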
bCat KO growth: beta-catenin-lacking colon tumor cell growth suppression | actives 1.5% (n = 140,000) | viability, % at 10 µM | HCT116 beta-catenin knockout viability, CellTiter-Glo, 60 h; hits give low values;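 active = viability at or under a set limit, the compound median less 4 SD, cut at about 6% in these data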
HUVEC inhibit: inhibitors of human endothelial cell proliferation. actives 1.1% (n = 86,000). AID 648. viability, % at 10 µM (by protocol). HUVEC proliferation, CellTiter-Glo luminescence, 72 h; hits give low values;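 active = viability at or below 30%; inactive = viability above 30%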
H69AR growth 86K: growth inhibitors of human H69AR lung tumor cells; H69AR lung tumor viability, ATP luminescence, 72 h; hits give low values; viability, % at 10 µM; actives 6% (n = 85,000); AID 598;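 active = viability at or below 40%; inactive = viability above 40%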;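 note: multidrug resistant small cell line overexpressing MRP-1 efflux transporter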
PTK2B oligo ant: Pyk2 (human) oligomerization antagonism; Q293 cells, Pyk2 FERM NanoBiT luminescence; hits give low values; Q14289; actives 0.83% (n = 99,000); z-score (the deposit names both 25 µM and 10 µM);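 active = Z-score of -3 or lower, scaled per plate to the spread of control and sample wells; inactive = z-score above -3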;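 note: negative z-score means lost luminescence so less FERM oligomerization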
Target sequence (Q14289 whole entry, looked up): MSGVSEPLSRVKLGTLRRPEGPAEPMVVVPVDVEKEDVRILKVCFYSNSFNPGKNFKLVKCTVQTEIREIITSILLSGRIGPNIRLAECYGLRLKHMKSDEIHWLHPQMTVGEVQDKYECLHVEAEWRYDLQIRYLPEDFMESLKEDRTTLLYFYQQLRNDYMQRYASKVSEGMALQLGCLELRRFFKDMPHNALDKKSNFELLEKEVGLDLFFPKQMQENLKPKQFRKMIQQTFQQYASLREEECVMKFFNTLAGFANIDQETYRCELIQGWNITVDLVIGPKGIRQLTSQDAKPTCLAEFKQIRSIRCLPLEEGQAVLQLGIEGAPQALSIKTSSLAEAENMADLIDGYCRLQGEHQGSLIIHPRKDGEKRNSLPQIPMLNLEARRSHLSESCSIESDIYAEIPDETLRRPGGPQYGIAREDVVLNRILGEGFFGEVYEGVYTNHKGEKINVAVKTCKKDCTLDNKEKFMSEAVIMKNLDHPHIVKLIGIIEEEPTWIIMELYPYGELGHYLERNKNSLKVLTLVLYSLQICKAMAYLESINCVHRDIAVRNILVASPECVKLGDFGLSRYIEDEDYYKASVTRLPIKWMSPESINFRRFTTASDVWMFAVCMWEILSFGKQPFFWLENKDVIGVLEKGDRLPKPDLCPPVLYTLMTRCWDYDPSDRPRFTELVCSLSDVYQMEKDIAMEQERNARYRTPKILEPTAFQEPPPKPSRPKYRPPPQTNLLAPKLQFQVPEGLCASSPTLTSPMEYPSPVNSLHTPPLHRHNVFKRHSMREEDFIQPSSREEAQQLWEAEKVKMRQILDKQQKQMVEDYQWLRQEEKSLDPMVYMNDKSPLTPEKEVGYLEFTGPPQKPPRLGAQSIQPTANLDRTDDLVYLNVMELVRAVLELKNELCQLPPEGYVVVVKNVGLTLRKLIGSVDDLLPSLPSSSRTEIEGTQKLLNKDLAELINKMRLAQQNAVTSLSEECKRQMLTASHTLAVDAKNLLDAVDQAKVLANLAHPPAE
Numbers stand for hits; 0 = inactive; - = no result given.

SMILES | Fibroblast inh | HCT116 PTEN-null | bCat KO growth | HUVEC inhibit | H69AR growth 86K | PTK2B oligo ant
CC(OCCN1CCCC1)(c1ccc(F)cc1)c1ccc(F)cc1 | - | 0 | 0 | - | - | -
Cc1cc(SCC(=O)c2cccs2)n2nc(C)c(-c3ccc(Cl)cc3)c2n1 | - | 0 | 0 | - | - | -
CNC(=O)c1[nH]cnc1C(=O)Nc1ccc(C)cc1 | 0 | 0 | 0 | 0 | 0 | -
Cn1c(=O)cc(SCC(=O)NCCC2=CCCCC2)c2ccccc21 | - | 0 | 0 | - | - | 0
CCOC(=O)c1nc2ccccc2nc1C | - | 0 | 0 | - | - | -
Cc1cc(=O)oc2cc(OCC3CC(c4ccccc4)=NO3)ccc12 (stereo not drawn) | 0 | 0 | 0 | 0 | 24 | 0
COc1ccc(CNC(=O)CSc2nc3ccc(N)cc3s2)cc1 | - | 0 | 0 | - | - | -
COC(=O)NC(=C(Cl)Cl)S(=O)(=O)c1ccccc1 | 34 | 1.9 | 2.6 | 0 | 1.1 | 0
O=C1/C(=C/c2ccc([N+](=O)[O-])cc2)C=C(c2ccccc2)N1c1ccc(O)cc1 | 0 | 2.2 | 2.2 | 9.9 | 26 | 0
CC(C)(C)c1cc(NC(=O)CCSc2nnc3ccccn23)cc(C(C)(C)C)c1 | 46 | 0 | 0 | 0 | 0 | 0
COc1ccccc1C(=O)NC(=Nc1nc2ccccc2o1)NC(=O)c1ccccc1OC | 0 | 2.1 | 2.5 | 14.4 | 18.4 | 0
CCOc1cc2[nH]c(=O)n(CC3CCC(C(=O)NC(C)CC)CC3)c(=O)c2cc1OCC (stereo not drawn) | 0 | - | - | 0 | 0 | -
Cc1cccc2cc(C(c3nnnn3Cc3ccccc3)N3CCCc4ccccc43)c(=O)[nH]c12 (stereo not drawn) | - | 2.7 | 1.8 | - | - | 0
CC(C)(C)NC(=O)C(c1c[nH]c2ccccc12)N(C(=O)Cn1nnc(-c2ccc(F)cc2)n1)c1cccc(O)c1 (stereo not drawn) | - | 0 | 0 | - | - | -
CCOc1cccc(-c2nnc3sc(-c4cccs4)nn23)c1 | 0 | 0 | 0 | 0 | 33 | 0
Cc1ccc(NC(=O)CCNS(=O)(=O)c2cc(Br)cnc2N)cc1Cl | - | 0 | 0 | - | - | 0
CCOc1nc(NC(=O)NS(=O)(=O)c2cccc(Cl)c2)nc(-c2ccccc2)n1 | - | 0 | 0 | - | - | -
O=C(CSc1nnc(Cc2cccs2)n1-c1ccccc1)Nc1ccc2c(c1)OCCO2 | 0 | 0 | 0 | 0 | 0 | 0
O=C(COc1ccc(Cl)cc1)Nc1ccccc1C(=O)NCc1ccco1 | 37 | 0 | 0 | 0 | 0 | 0
Cc1c(C(=O)Nc2ccc(F)cc2)c2ccccn2c1CCc1ccncc1 | - | 0 | 0 | - | - | -
CC(=O)O[C@@]12CO[C@@H]1C[C@H](O)[C@@]1(C)C(=O)[C@H](O)C3=C(C)[C@@H](OC(=O)[C@H](O)[C@@H](NC(=O)OC(C)(C)C)c4ccccc4)C[C@](O)([C@@H](OC(=O)c4ccccc4)[C@H]21)C3(C)C | 0 | - | - | 0 | 23 | -
COc1ccc(S(=O)(=O)Nc2cc(Sc3ncn[nH]3)c(O)c3ccccc23)cc1 | - | 2.5 | 1.7 | - | - | -
COc1ccc(C(=O)N/N=C/c2ccc(OC(=O)c3cccc4ccccc34)c([N+](=O)[O-])c2)cc1 | - | 0 | 0 | - | - | -
COc1ccc(-c2cn3cccnc3n2)cc1NC(=O)c1ccc(Br)o1 | - | 0 | 0 | - | - | -3.2
CC[n+]1cc(-c2ccccc2)nc(N2CCOCC2)n1 | 0 | 0 | 0 | 27.4 | 0 | 0
SMILES | Fibroblast inh | HCT116 PTEN-null | bCat KO growth | HUVEC inhibit | H69AR growth 86K | PTK2B oligo ant
COc1ccc(/C=N/Nc2ccc([N+](=O)[O-])cc2)cc1Cn1cc([N+](=O)[O-])cn1 | 0 | 0 | 0 | 0 | 13.7 | 0
C[C@](N)(Cc1ccc(O)c(O)c1)C(=O)O | 0 | 0 | 6.1 | 0 | 0 | -
CN(C)c1ccc(CNc2ccc3c(c2)ncn3C)cc1 | 0 | 0 | 0 | 0 | 5.2 | -
CCOC(=O)c1cnc(-n2nc(C)cc2C)nc1NCc1ccccc1 | 0 | 0 | 0 | 0 | 2.4 | 0
Cc1ccc(C)c(CSc2nnc(CCN)o2)c1 | 0 | 0 | 0 | 0 | 31 | 0
CC(C)(C)C1CCc2c(sc(NC(=O)c3cccs3)c2C(N)=O)C1 (stereo not drawn) | 23 | 0 | 0 | 0 | 34 | 0
Cc1cc2oc(=O)cc(CN3CCOCC3)c2cc1C | 0 | 0 | 0 | 0 | 0 | 0
O=C(NCC1CCCO1)c1ccc(S(=O)(=O)N2CCC(c3nc4ccc(Cl)cc4[nH]3)CC2)cc1 (stereo not drawn) | 0 | 0 | 0 | 0 | 36 | 0
CCC(C)NS(=O)(=O)c1ccc(S(=O)(=O)N(CCc2ccc(OC)c(OC)c2)Cc2cccs2)cc1 (stereo not drawn) | - | 0 | 0 | - | - | -
O=C(CSc1nc(C2CCCCC2)n(-c2ccccc2)n1)NCC(F)(F)F | - | 0 | 0 | - | - | -
COc1ccc(C2=Nn3c(nnc3-c3cccnc3)SC2)cc1OC | 45 | - | - | 0 | 0 | 0
CC(C)(C)c1ccc(-c2nnc(SCC(=O)O)n2N)cc1 | 44 | 0 | 0 | 0 | 0 | 0
CCOC(=O)c1cnc(-n2nc(C)cc2C)nc1NNc1cc(-c2ccccc2)nc(C)n1 | - | 0 | 3.8 | - | - | -
CCN(Cc1cc2ccccc2[nH]c1=O)C(=O)C(C)C | 0 | 0 | 0 | 0 | 0 | 0
Cc1ccc2cc(CN(CCN3CCCC3)C(=O)Nc3ccccc3)c(=O)[nH]c2c1C | 0 | 0 | 0 | 0 | 0 | 0
Cc1cccc(C)c1OCC(=O)Nc1oc(-c2ccccc2)c(-c2ccccc2)c1C#N | 0 | - | - | 0 | 27 | -3.5
COc1ccc(-c2csc(N(CC3CCCO3)C(=O)c3ccco3)n2)cc1 (stereo not drawn) | 0 | 0 | 0 | 0 | 0 | 0
Cc1ccc(-c2nc3ccc(C(=O)O)cc3nc2-c2ccc(C)cc2)cc1 | - | 0 | 0 | - | - | -3.3
COC(=O)c1ccccc1NC(=O)c1c(O)c2cccc3c2n(c1=O)CCC3 | 0 | - | - | 0 | 0 | -
C=CCn1c(=O)c(C(=O)Nc2nnc(C)s2)c(O)c2ccccc21 | 0 | - | - | 0 | 0 | -
CC(NC(=O)CSC1=NCCS1)c1ccccc1 (stereo not drawn) | - | 0 | 0 | - | - | -
S=C(Nc1ccccc1)c1nc2ccccc2s1 | - | 0 | 0 | - | - | -
Cn1c(SCC(=O)N2c3ccccc3CCc3ccccc32)nnc1-c1ccc(O)cc1 | - | 0 | 0 | - | - | -
O=C(c1ccc(S(=O)(=O)N2CCC(c3nc4ccccc4[nH]3)CC2)cc1)N1CCOCC1 | 0 | 0 | 0 | 0 | 0 | 0
O=C(Cc1ccccc1)NCC1COc2ccccc2O1 (stereo not drawn) | 0 | - | - | 0 | 0 | 0
SMILES | Fibroblast inh | HCT116 PTEN-null | bCat KO growth | HUVEC inhibit | H69AR growth 86K | PTK2B oligo ant
COCCn1c(=O)c2c(nc3n2CCN3c2ccc(C)cc2)n(C)c1=O | 0 | 0 | 0 | 0 | 0 | -
Cc1cccc2c1NC(=O)/C2=C\C(=O)c1cccs1 | 6.1 | 2.2 | 4.9 | 29 | 2.1 | 0
CN(C)CCNC(=O)c1ccc(COc2ccc(Cl)cc2Cl)cc1 | 25 | 1.6 | 3.1 | 2.4 | 1.4 | 0
COc1cc(C)c(Cl)cc1S(=O)(=O)n1cnc2ccccc21 | 0 | 0 | 0 | 0 | 40 | 0
COC(=O)c1sc(S(=O)(=O)Nc2ccc(C)c(C)c2)c(C(=O)OC)c1C | - | 0 | 0 | - | - | -
CCCN(CCC)C(=O)CSc1nc2ccccc2c(=O)n1C1CCCC1 | 0 | 0 | 0 | 0 | 30.8 | 0
CCN1CCN(c2ccc(NC(=O)c3cccc(OCc4ccccc4)c3)cc2)CC1 | 0 | 3.5 | 0 | 0 | 0 | 0
Cc1ccc2cc(/C=N/Nc3nc4ccccc4[nH]3)c(Cl)nc2c1 | - | 0 | 0 | - | - | -
COc1cc2c(C(=O)N3CCN(C)CC3)c(C)n(-c3ccccc3)c2cc1Br | 0 | 0 | 0 | 0 | 0 | 0
CC(=O)c1c(N2CCN(Cc3ccccc3)CC2)[nH]c(-c2ccccc2)nc1=S | 0 | 0 | 0 | 0 | 4.6 | 0
